In ChEMBL document CHEMBL4007433, “Design, synthesis, biological evaluation and molecular modeling study of novel macrocyclic bisbibenzyl analogues as antitubulin agents” (Eur J Med Chem, 2017):
Counter-ions that a name gives are not always drawn. Calls of active or inactive are those of the source. No cut-off for these calls is given here.

Key:
[1] = system: HT-29; assay: Antiproliferative activity against human HT-29 cells after 48 hrs by MTT assay; type: functional, cell-based; conditions: HT-29, 48 h
[2] = Antiproliferative activity against human HCC1428 cells after 48 hrs by MTT assay; type: functional, cell-based; conditions: HCC1428, 48 h
[3] = system: HeLa; assay: Antiproliferative activity against human HeLa cells after 48 hrs by MTT assay; type: functional, cell-based
[4] = system: PC-3; assay: Antiproliferative activity against paclitaxel-resistant human PC3 cells after 48 hrs by MTT assay; type: functional, cell-based; conditions: PC-3, 48 h
[5] = system: K562; assay: Antiproliferative activity against human K562 cells after 48 hrs by MTT assay; type: functional, cell-based; conditions: K562, 48 h
[6] = Cell cycle arrest in human HCC1428 cells assessed as accumulation at G2/M phase at 1 uM after 24 hrs by propidium iodide staining based flow cytometry (reference value: […]%); type: functional
[7] = species: Bos taurus; assay: Inhibition of bovine brain tubulin polymerization at 5 uM measured every 1 min for 1 hr by spectrophotometric method
Method in brief: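 Bovine brain tubulin (>97% pure) in G-PEM buffer (80 mM PIPES, 0.5 mM EGTA, 1.0 mM GTP, pH 6.9) with 0.1% DMSO, set up at 4 °C with or without compound, using a commercial HTS kit. Vincristine and taxol at 5 µM as controls. Polymerization followed by A340 every 1 min for 1 h at 37 °C.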

[8] = Cell cycle arrest in human HCC1428 cells assessed as accumulation at G1 phase at 1 uM after 24 hrs by propidium iodide staining based flow cytometry (reference value: 62.61%); type: functional
[9] = Cell cycle arrest in human HCC1428 cells assessed as accumulation at S phase at 1 uM after 24 hrs by propidium iodide staining based flow cytometry (reference value: 24.46%); type: functional
[10] = species: Homo sapiens; assay: Inhibition of alpha-tubulin polymerization in human HCC1428 cells at 1 uM after 24 hrs by confocal microscopic method; type: cell-based
Method in brief: (§1)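 HCC1428 cells grown on glass coverslips and treated 24 h; 1 µM vincristine and DMSO as controls. Fixed in cold methanol/acetone (1:1) 5 min, then blocked 20 min in 3% goat serum with 0.1% Triton X-100. Stained with mouse anti-α-tubulin and a FITC secondary, DAPI 4 µg/mL 15 min. Imaged by confocal microscopy; three independent experiments.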

[11] = system: HCC1428; assay: Antiproliferative activity against human HCC1428 cells at 1 uM […] by RTCA; type: functional, cell-based
Method in brief: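 Real-time impedance (xCELLigence RTCA DP) monitoring of HCC1428 cells plated at 2000 cells/well in E-plate 16. Cells kept in RPMI-1640 with 2% FBS at 37 °C, 5% CO2 throughout. Growth curves recorded over 84 h of compound exposure. Representative of three independent experiments.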

[12] = species: Homo sapiens; assay: Inhibition of alpha-tubulin polymerization in human HCC1428 cells at 6 to 10 uM after 24 hrs by confocal microscopic method; type: cell-based; method in brief: as §1
[13] = species: Homo sapiens; assay: Inhibition of alpha-tubulin polymerization in human HCC1428 cells at 3 uM after 24 hrs by confocal microscopic method; type: cell-based; method in brief: as §1

Structure (SMILES) | IC50 [1] | IC50 [3] | IC50 [4] | IC50 [5] | inhibition [7] | IC50 [2] | Activity [6] | Activity [8] | Activity [9] | inhibition [10] | Activity [11] | inhibition [12] | inhibition [13]
COc1cccc2c1C(=O)c1c(O)c3c(c(O)c1C2=O)C[C@@](O)(C(=O)CO)C[C@@H]3O[C@H]1C[C@H](N)[C@H](O)[C@H](C)O1 [DOXORUBICIN HYDROCHLORIDE] | 1.76 µM | 1.23 µM | 16.9 µM | 0.57 µM | – | 1.77 µM | – | – | – | – | – | – | –
Oc1cc2ccc1Oc1cccc(c1)CCc1ccc(O)c(c1)Oc1ccc(cc1)CC2 | 12.7 µM | 18.9 µM | – | 15.7 µM | – | 22.4 µM | – | – | – | – | – | – | –
Oc1ccc2cc1Oc1ccc(cc1)/C=C\c1cccc(O)c1Oc1ccccc1CC2 | 9.6 µM | 21.9 µM | – | 19.2 µM | – | 17.1 µM | – | – | – | – | – | – | –
Oc1ccc2cc1Oc1ccc(cc1)CCc1cc(O)c(c(O)c1)Oc1cccc(c1)CC2 | 20.1 µM | 28.3 µM | – | 29.9 µM | – | 25.2 µM | – | – | – | – | – | – | –
CC[C@]1(O)C[C@H]2CN(CCc3c([nH]c4ccccc34)[C@@](C(=O)OC)(c3cc4c(cc3OC)N(C=O)[C@H]3[C@@](O)(C(=O)OC)[C@H](OC(C)=O)[C@]5(CC)C=CCN6CC[C@]43[C@@H]65)C2)C1 [VINCRISTINE] | – | – | – | – | Active | – | 88.89% | 4.15% | 6.96% | Active | Active | – | –
Oc1ccc2cc1Oc1ccc(cc1)CCc1ccc(O)c(c1)Oc1cccc(c1)CC2 | 7.98 µM | 11.7 µM | 13.4 µM | 7.02 µM | – | 10.7 µM | – | – | – | – | – | Active | inactive

The next lines start with results.

IC50 [1] | IC50 [3] | IC50 [4] | IC50 [5] | inhibition [7] | Structure (SMILES) | IC50 [2] | Activity [6] | Activity [8] | Activity [9] | inhibition [10] | Activity [11] | inhibition [12] | inhibition [13]
7.98 µM | 15.9 µM | – | 14.1 µM | – | Oc1ccc2c(c1)CCc1ccc(O)c(c1)Oc1ccc(cc1)CCc1cccc(O)c1O2 | 10.8 µM | – | – | – | – | – | – | –
17 µM | 27.4 µM | – | 24.9 µM | – | Oc1ccc2cc1Oc1ccc(cc1)CCc1cccc(O)c1Oc1ccc(cc1O)CC2 | 19.5 µM | – | – | – | – | – | – | –
11.6 µM | 15.8 µM | – | 6.06 µM | – | Oc1cc2ccc1Oc1ccc(cc1)CCc1cccc(O)c1Oc1cccc(c1)CC2 | 7.69 µM | – | – | – | – | – | – | –
